In publication PMC7226180 (Cancer Science, 2020):
Where two headings read alike, the source gives them in different places. Marks after values point to notes of the source that are not given here.

Key:
[1] = test system: ER+ metastatic breast cancer; settings: patients, cited from earlier work
[2] = test system: breast cancer; settings: cited from earlier work
[3] = test system: SW620; assay: cells; assay type: cell-based; settings: Homo sapiens, SW-620, 144 h, read-out: Proliferation inhibition IC50 (mean ± SD)
[4] = test system: T‐47D; assay: cells; assay type: cell-based; settings: Homo sapiens, T47D, 144 h, read-out: Proliferation inhibition IC50 (mean ± SD)
[5] = test system: HepG2; assay: cells; assay type: cell-based; settings: Homo sapiens, HepG2, 144 h, read-out: Proliferation inhibition IC50 (mean ± SD)
[6] = test system: U87‐MG‐Luc human glioblastoma; assay: U87‐MG‐Luc human glioblastoma orthotopic model; assay type: in vivo, female BALB/c nude mice; settings: for Median survival time (mean ± SEM): 75 mg/kg (vehicle 30 ± 1 d); for Increase life span: 75 mg/kg, compared with vehicle
In short: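 Female BALB/c nude mice, 6–8 weeks old, received 3 × 10⁵ U87-MG-Luc cells with 20% Matrigel. Cells were injected slowly into a skull hole about 2 mm right of the anterior fontanel and 1 mm ahead of the coronal. On day 8, mice were randomized by bioluminescence and dosed orally once daily. Survival was followed by Kaplan–Meier; life-span increase is relative to vehicle, with P by comparison to vehicle.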

[7] = test system: MCF‐7; assay: cells; assay type: cell-based; settings: Homo sapiens, MCF7, 144 h, read-out: Proliferation inhibition IC50 (mean ± SD)
[8] = test system: Calu‐3; assay: cells; assay type: cell-based; settings: Homo sapiens, Calu-3, 144 h, read-out: Proliferation inhibition IC50 (mean ± SD)
[9] = test system: MV4‐11 xenograft; assay: MV4‐11 s.c. human tumor xenograft; assay type: in vivo, BALB/c nude mice; settings: MV4‐11 s.c. xenograft, i.g., QD 20 d, 50 mg/kg
[10] = test system: ER/progesterone receptor+/HER2− advanced breast cancer; settings: women, LY2835219 plus anastrozole or letrozole; cited from earlier work
[11] = test system: MCF‐7/ARO; assay: cells; assay type: cell-based; settings: 144 h, read-out: Proliferation inhibition IC50 (mean ± SD)
[12] = test system: MCF‐7 cells; assay: Senescence assay; assay type: cell-based; settings: MCF‐7, 12‐day exposure, dose‐dependent
In short: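 MCF-7 cells grown at 37°C, 5% CO₂ in DMEM or RPMI-1640 with 10% FBS. Seeded in 6-well plates and exposed to the test compound at the indicated concentrations, or vehicle, for 12 days. Then stained with SA-β-galactosidase staining solution following the kit instructions. Stocks were 10 mmol/L in DMSO.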

[13] = in vivo; design: species or system female BALB/c nude mice
[14] = test system: A549; assay: cells; assay type: cell-based; settings: Homo sapiens, A549, 144 h, read-out: Proliferation inhibition IC50 (mean ± SD)
[15] = target: CDK3 (Homo sapiens, UniProt Q00526); assay: Enzymatic profiling, LANCE Ultra assay; assay type: biochemical
Sequence of CDK3 (Q00526 whole entry): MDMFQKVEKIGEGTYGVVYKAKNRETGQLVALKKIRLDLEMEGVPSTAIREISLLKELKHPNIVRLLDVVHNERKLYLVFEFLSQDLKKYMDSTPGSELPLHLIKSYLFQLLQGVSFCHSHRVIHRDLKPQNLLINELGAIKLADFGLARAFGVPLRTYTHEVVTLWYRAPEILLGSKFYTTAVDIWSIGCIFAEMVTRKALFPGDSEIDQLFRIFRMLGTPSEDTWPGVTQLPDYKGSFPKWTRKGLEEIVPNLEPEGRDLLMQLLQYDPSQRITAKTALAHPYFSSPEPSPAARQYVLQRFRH
Sequence of CDK3 (P24864 whole entry, further chain): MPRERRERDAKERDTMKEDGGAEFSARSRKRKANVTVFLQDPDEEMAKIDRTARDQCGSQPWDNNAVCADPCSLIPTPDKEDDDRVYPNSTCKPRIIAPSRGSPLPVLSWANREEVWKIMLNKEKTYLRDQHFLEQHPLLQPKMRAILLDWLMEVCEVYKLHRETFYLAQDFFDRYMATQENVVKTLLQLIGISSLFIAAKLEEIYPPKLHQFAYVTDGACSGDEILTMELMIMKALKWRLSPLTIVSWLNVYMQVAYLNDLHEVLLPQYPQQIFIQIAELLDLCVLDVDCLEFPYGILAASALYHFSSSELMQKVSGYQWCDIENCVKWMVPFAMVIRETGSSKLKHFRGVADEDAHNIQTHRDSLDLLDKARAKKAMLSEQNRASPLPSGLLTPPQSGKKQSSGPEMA

[16] = test system: MCF‐7/ARO xenograft; assay: MCF‐7/ARO s.c. human tumor xenograft, single agents; assay type: in vivo, BALB/c nude mice; settings: MCF‐7/ARO s.c. xenograft, i.g., QD 21 d, 150 mg/kg
[17] = test system: MCF‐7 xenograft; assay: MCF‐7 s.c. human tumor xenograft; assay type: in vivo, BALB/c nude mice; settings: 50 mg/kg; for TGI: MCF‐7 s.c. xenograft, i.g., QD 21 d; for Mean tumor size: MCF‐7 xenograft, day 20 (vehicle 703 mm^3)
[18] = test system: U87‐MG xenograft; assay: U87‐MG s.c. human tumor xenograft; assay type: in vivo, BALB/c nude mice; settings: i.g., QD 18 d, 50 mg/kg
[19] = test system: LN‐18; assay: cells; assay type: cell-based; settings: Homo sapiens, LN-18, 144 h, read-out: Proliferation inhibition IC50 (mean ± SD)
[20] = test system: ES‐2; assay: cells; assay type: cell-based; settings: Homo sapiens, ES-2, 144 h, read-out: Proliferation inhibition IC50 (mean ± SD)
[21] = test system: Rb^Ser780 phosphorylation in MCF‐7 cells; assay: Western blot of Rb, p‐Rb Ser780 and cyclin D1; assay type: cell-based; settings: MCF‐7, 24 h; for Rb^Ser780 phosphorylation and total Rb protein levels: dose‐dependent
In short: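 MCF-7 cells were treated with a range of test compound concentrations for 24 h, then lysed in buffer containing phosphatase inhibitors. Lysates were separated, transferred and probed for Rb, p-Rb Ser780 and cyclin D, with β-tubulin or β-actin as loading controls. Bands were detected by HRP luminol chemiluminescence.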

[22] = test system: Colo‐205 xenograft; assay: Colo‐205 s.c. human tumor xenograft; assay type: in vivo, BALB/c nude mice; settings: Colo‐205 s.c. xenograft, i.g., QD 14 d, 50 mg/kg
[23] = test system: MV‐4‐11; assay: cells; assay type: cell-based; settings: Homo sapiens, MV4-11, 144 h, read-out: Proliferation inhibition IC50 (mean ± SD)
[24] = test system: recurrent Rb‐positive glioblastoma; settings: adult patients, phase II trial; cited from earlier work
[25] = female, BALB/c nude, mouse, in vivo, 75 mg/kg

Row | SMILES | IC50 [3] [nM] | IC50 [4] [nM] | IC50 [5] [nM] | Median survival time (mean ± SEM) [6] [days] | Increase life span [6] [%] | IC50 [8] [nM] | TGI [9] | IC50 [11] [nM] | Cell senescence (SA‐β‐gal staining) [12] | IC50 [14] [nM] | TGI [16] | TGI [17] [%] | Mean tumor size [17] [mm^3] | TGI [18] | IC50 [19] [nM] | IC50 [20] [nM] | Expression of cyclin D1 [21] | Rb^Ser780 phosphorylation and total Rb protein levels [21] | TGI [22] | IC50 [23] [nM] | also measured
1 | N#Cc1ccc(C(c2ccc(C#N)cc2)n2cncn2)cc1 [Letrozole, letrozole] | – | – | – | – | – | – | – | – | – | – | – | – | – | – | – | – | – | – | – | – | Disease‐free survival ([1]; letrozole single‐agent treatment): 10.2 months
2 | CCN1CCN(Cc2ccc(Nc3ncc(F)c(-c4cc(F)c5nc(C)n(C(C)C)c5c4)n3)nc2)CC1 [LY2835219, abemaciclib] | 283 ± 42.7 | 672 ± 119 | 82.3 ± 20.4 | 42 ± 2 | 40.00 | 1000 ± 30 | 54^**, # % | 327 ± 43.8 | could induce cell senescence | 264 ± 28.4 | 67^** % | 114 | 94 | 131^**,## % | 244 ± 3 | 27.8 ± 10.3 | without significantly altering | significant decrease | 82^** % | 79.8 ± 35.3 | PFS ([2]; LY2835219 plus fulvestrant): 16.4 months; IC50 [7]: 218 ± 8.7 nM; Objective response rate and PFS [10]: significantly improved; Levels in the plasma and brain compared with SPH3643 ([13]; 24 hours after the final dose): markedly lower; Kp at 1.5 h [13, 25]: 0.26 ± 0.13; Kp at 24 h [13, 25]: 0.27 ± 0.08; IC50 [15]: 482 nM
3 | C[C@]12CC[C@@H]3c4ccc(O)cc4C[C@@H](CCCCCCCCC[S+]([O-])CCCC(F)(F)C(F)(F)F)[C@H]3[C@@H]1CC[C@@H]2O (stereo partly drawn) [fulvestrant] | – | – | – | – | – | – | – | – | – | – | – | – | – | – | – | – | – | – | – | – | PFS ([2]; fulvestrant alone): 9.3 months
4 | CC(=O)c1c(C)c2cnc(Nc3ccc(N4CCNCC4)cn3)nc2n(C2CCCC2)c1=O [Palbociclib, palbociclib] | 268 ± 36.8 | 1120 ± 686 | 60.6 ± 9 | 35 ± 10 | 16.67 | > 10000 | 68^** % | 374 ± 48.7 | could induce cell senescence | 795 ± 34.5 | 67^** % | 84 | 256 | 96^** % | 112 ± 25.6 | 53.4 ± 1.3 | without significantly altering | significant decrease | 93^** % | 43.1 ± 9.5 | Single‐agent efficacy [24]: failed to achieve; Disease‐free survival ([1]; palbociclib together with letrozole): 20.2 months
